# Measured values taken from ChEMBL document CHEMBL1125618, “Studies on (H(+)-K+)-ATPase inhibitors of gastric acid secretion. Prodrugs of 2-[(2-pyridinylmethyl)sulfinyl]benzimidazole proton-pump inhibitors” (J Med Chem, 1991).
# Active and inactive are the calls of the source. The rule behind the calls is not given here.
# Columns and labels:
# [1] = biological target: Potassium-transporting ATPase (Sus scrofa, UniProt P19156); assay: (§1) Activity was evaluated by measuring the inhibition of isolated hog H+/K+ ATPase; format: protein-complex assay
# Outline: (§2)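 Hog fundic mucosa microsomes. Vesicles (30 μg) preincubated with compound at 37 °C in 40 mM Tris-acetate pH 7.4, 7 mM NH4Cl, with or without KCl. Reaction started with 2 mM ATP (final), run 10 min at 37 °C, stopped with cold TCA plus charcoal. Released inorganic phosphate measured colorimetrically. IC50 from dose-response, mean of triplicates.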
# [2] = biological target: T1, Potassium-transporting ATPase (Rattus norvegicus) (UniProt P09626+P18598); assay: Inhibition of isolated rat H+/K+ ATPase at 10 mg/kg; Inactive; format: functional, organism-based; set-up: dose 10 mg/kg
# Outline: (§3)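 Male Sprague-Dawley rats (~230 g), fasted 16 h without food or water in restraining cages. Compound in 1 mL isotonic saline with 25% ethanol, given sc or by gavage. Killed 3 h later. Fundic mucosa pooled from four rats per treatment, homogenized, microsomes isolated at 170000g. K+-stimulated ATPase assayed as for hog enzyme. ED50 from at least five doses, each in triplicate.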
# Oryctolagus cuniculus [3] = organism: Oryctolagus cuniculus; assay: Antisecretory effect in isolated rabbit gastric glands as measured by aminopyrine uptake; format: functional, Stomach
# Outline: (§4)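 Gastric glands from male New Zealand rabbits (1.5-2.0 kg), isolated by collagenase digestion at 37 °C, pH 7.4. Incubated with compound 45 min at 37 °C with vigorous shaking. Pellet and supernatant radioactivity counted by liquid scintillation. ID50 from at least six doses, duplicate at each dose.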
# [4] = biological target: T2, Potassium-transporting ATPase (Sus scrofa) (UniProt P18434+P19156); assay: as §1; format: protein-complex assay; conditions: concentration not given here; outline: as §2
# [5] = biological target: T2, Potassium-transporting ATPase (Sus scrofa); assay: Activity was evaluated by measuring the inhibition of isolated hog H+/K+ ATPase at concentration of 5E-4; format: protein-complex assay; outline: as §2
# [6] = biological target: T1, Potassium-transporting ATPase (Rattus norvegicus); assay: Inhibition of isolated rat H+/K+ ATPase.; format: protein-complex assay; outline: as §3
# Oryctolagus cuniculus [7] = organism: Oryctolagus cuniculus; assay: Antisecretory effect in isolated rabbit gastric glands as measured by aminopyrine uptake; no effect, 1E-4M concentration; format: functional; conditions: Stomach; outline: as §4
# [8] = biological target: T1, Potassium-transporting ATPase (Rattus norvegicus); assay: Inhibitory activity was evaluated by measuring the inhibition of isolated rat H+/K+ ATPase at a concentration of 10 mg/kg; format: organism-based; set-up: dose 10 mg/kg; outline: as §3
# [9] = biological target: T1, Potassium-transporting ATPase (Rattus norvegicus); assay: Activity was evaluated by measuring the inhibition of isolated rat H+/K+ ATPase, sc; format: protein-complex assay; outline: as §3
# Rattus norvegicus = assay: Inhibition of acid secretion was determined by the compound administered subcutaneously in rats; format: functional; conditions: sc
# Outline: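 Pylorus-ligated (Shay) rats: female Upjohn or Charles River rats fasted 24 h, water withheld the last 18 h. Compound given once sc. Pylorus ligated under ether, then 10 mL saline sc. Gastric juice acidity titrated with 0.1 M NaOH as output (mequiv/2 or 3 h). Usually 12 controls and 5-6 rats per dose.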
# [10] = biological target: T1, Potassium-transporting ATPase (Rattus norvegicus); assay: Activity administered subcutaneously was evaluated by measuring the inhibition of isolated rat H+/K+ ATPase; format: protein-complex assay; outline: as §3
# [11] = biological target: T1, Potassium-transporting ATPase (Rattus norvegicus); assay: Activity was evaluated by measuring the inhibition of isolated rat H+/K+ ATPase at 10 mg/kg; format: organism-based; set-up: dose 10 mg/kg; outline: as §3
# [12] = biological target: T1, Potassium-transporting ATPase (Rattus norvegicus); assay: Activity was evaluated by measuring the inhibition of isolated rat H+/K+ ATPase; no effect, 10 mg/kg sc
# [13] = biological target: T3, Potassium-transporting ATPase (Sus scrofa, UniProt P18434+P19156); assay: Activity was evaluated by measuring the inhibition of isolated hog H+/K+ ATPase; No effect at 5E-4; format: protein-complex assay; outline: as §2
# Oryctolagus cuniculus [14] = organism: Oryctolagus cuniculus; assay: Antisecretory effect in isolated rabbit gastric glands as measured by aminopyrine uptake; Inactive, 1E-4M concentration; format: functional; conditions: Stomach; outline: as §4
# [15] = system: Potassium-transporting ATPase (Rattus norvegicus); assay: Activity was evaluated by measuring the inhibition of isolated rat H+/K+ ATPase at 10 mg/kg; Inactive
# [16] = biological target: T3, Potassium-transporting ATPase; assay: Activity was evaluated by measuring the inhibition of isolated hog H+/K+ ATPase; No effect; format: protein-complex assay; outline: as §2
# Sequence of Potassium-transporting ATPase (Sus scrofa, UniProt P19156) (P18434 whole entry): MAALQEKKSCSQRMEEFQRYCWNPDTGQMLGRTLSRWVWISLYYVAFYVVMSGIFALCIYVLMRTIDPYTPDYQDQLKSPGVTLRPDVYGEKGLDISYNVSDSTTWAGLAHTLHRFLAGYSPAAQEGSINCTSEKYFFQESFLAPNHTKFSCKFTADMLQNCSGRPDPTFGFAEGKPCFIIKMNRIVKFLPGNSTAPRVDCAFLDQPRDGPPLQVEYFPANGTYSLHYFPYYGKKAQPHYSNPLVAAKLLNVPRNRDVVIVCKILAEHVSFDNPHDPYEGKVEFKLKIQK
# Sequence of Potassium-transporting ATPase (Sus scrofa, UniProt P19156) (P19156 whole entry): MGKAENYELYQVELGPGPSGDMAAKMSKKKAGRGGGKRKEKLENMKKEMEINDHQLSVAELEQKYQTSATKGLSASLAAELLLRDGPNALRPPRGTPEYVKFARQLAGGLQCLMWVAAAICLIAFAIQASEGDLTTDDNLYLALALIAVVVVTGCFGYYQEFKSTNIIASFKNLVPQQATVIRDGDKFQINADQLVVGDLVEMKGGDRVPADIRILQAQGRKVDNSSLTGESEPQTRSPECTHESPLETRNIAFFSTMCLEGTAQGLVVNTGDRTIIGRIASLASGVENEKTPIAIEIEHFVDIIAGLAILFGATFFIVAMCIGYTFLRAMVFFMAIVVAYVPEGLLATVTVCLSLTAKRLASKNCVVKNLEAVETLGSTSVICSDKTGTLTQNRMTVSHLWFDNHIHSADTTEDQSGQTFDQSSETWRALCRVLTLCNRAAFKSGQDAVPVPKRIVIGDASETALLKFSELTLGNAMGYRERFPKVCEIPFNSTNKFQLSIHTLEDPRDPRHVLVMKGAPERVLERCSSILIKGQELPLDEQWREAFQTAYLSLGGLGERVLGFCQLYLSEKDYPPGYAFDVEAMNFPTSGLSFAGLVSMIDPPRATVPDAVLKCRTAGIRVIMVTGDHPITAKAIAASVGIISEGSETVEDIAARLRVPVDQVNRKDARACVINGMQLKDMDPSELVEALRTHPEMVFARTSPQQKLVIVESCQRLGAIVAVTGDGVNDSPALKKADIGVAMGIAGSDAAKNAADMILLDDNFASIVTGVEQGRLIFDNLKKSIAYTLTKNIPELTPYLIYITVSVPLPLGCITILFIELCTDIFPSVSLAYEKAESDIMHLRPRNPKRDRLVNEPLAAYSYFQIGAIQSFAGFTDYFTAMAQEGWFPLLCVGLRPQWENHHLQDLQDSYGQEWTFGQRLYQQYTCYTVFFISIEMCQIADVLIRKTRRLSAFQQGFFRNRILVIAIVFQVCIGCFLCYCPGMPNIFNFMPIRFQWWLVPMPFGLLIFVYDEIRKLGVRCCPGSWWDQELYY
# T3 sequence (P18434 whole entry): as the sequence (P18434 whole entry) above
# T3 sequence (P19156 whole entry): as the sequence (P19156 whole entry) above
IC50 [1] [µM],ED50 [6] [mg/kg],Compound,ID50 (Oryctolagus cuniculus [3]) [M],also measured
30,,CCSc1ccnc(C[S+]([O-])c2nc3ccccc3n2CCN2CCCCC2)c1C (stereo not given),2e-05,ED50 [2]: inactive
,,Cn1c([S+]([O-])Cc2ccccn2)nc2ccccc21 (stereo not given),0.001,inhibition [4]: 18%; ED50 [2]: inactive
,5,CCSc1ccnc(C[S+]([O-])c2nc3ccccc3n2COC(=O)C(C)(C)C)c1C (stereo not given),5e-06,inhibition [5]: 30%
200,1.5,CCOC(C)n1c([S+]([O-])Cc2nccc(SCC)c2C)nc2ccccc21 (stereo not given),5e-07,
,,CCSc1ccnc(C[S+]([O-])c2nc3ccccc3n2COCCOC)c1C (stereo not given),1e-05,ED50 [2]: inactive
1500,< 1,COc1c(C)cnc(C[S+]([O-])c2nc3ccccc3n2C(C)OC(C)=O)c1C (stereo not given),4e-07,
,,CC(=O)OC(C)n1c([S+]([O-])Cc2ccccn2)nc2ccccc21 (stereo in doubt; 18a),,ID50 (Oryctolagus cuniculus [7]): inactive
5,5,CCSc1ccnc(C[S+]([O-])c2nc3ccccc3n2C(=O)OCC(C)C)c1C (stereo not given),4e-06,
1000,,COc1c(C)cnc(C[S+]([O-])c2nc3ccccc3n2CCN2CCOCC2)c1C (stereo not given),7e-05,ED50 [2]: inactive
,,CC(OC(=O)c1ccccc1)n1c([S+]([O-])Cc2ccccn2)nc2ccccc21 (stereo in doubt; 29a) [listing 1 of 2 here],,inhibition [8]: 27%
1500,1,CCOC(C)n1c([S+]([O-])Cc2ncc(C)c(OC)c2C)nc2ccccc21 (stereo not given),1e-06,
400,2,CCSc1ccnc(C[S+]([O-])c2nc3ccccc3n2COC(C)=O)c1C (stereo not given),3e-07,
1000,,CCOC(C)n1c([S+]([O-])Cc2ccccn2)nc2ccccc21 (stereo not given),,ED50 [9]: 5 mg/kg; ID50 (Oryctolagus cuniculus [3]; Stomach): inactive
,,CCSc1ccnc(C[S+]([O-])c2nc3ccccc3n2COC)c1C (stereo not given),,ED50 [2]: inactive; ID50 (Oryctolagus cuniculus [3]; Stomach): inactive
,1,COc1ccc2[nH]c([S+]([O-])Cc3ncc(C)c(OC)c3C)nc2c1 (stereo not given) [OMEPRAZOLE],2e-07,ED50 (Rattus norvegicus): < 1 mg/kg
,4,CC(C)C(=O)OCn1c([S+]([O-])Cc2ccccn2)nc2ccccc21 (stereo not given),3e-05,
,2,CCSc1ccnc(C[S+]([O-])c2nc3ccccc3n2C(C)OC(C)=O)c1C (stereo in doubt; 19a),,
,,CC(OC(=O)C(C)(C)C)n1c([S+]([O-])Cc2ccccn2)nc2ccccc21 (stereo in doubt; 30b) [listing 1 of 2 here],,inhibition [8]: 40%
8,,CC(=O)OCn1c([S+]([O-])Cc2ccccn2)nc2ccccc21 (stereo not given),0.0001,ED50 [10]: 5 mg/kg
,4,[O-][S+](Cc1ccccn1)c1nc2ccccc2[nH]1 (stereo not given) [TIMOPRAZOLE],2e-05,inhibition [4]: 27%; ED50 (Rattus norvegicus): 2.5 mg/kg
20,5,CCSc1ccnc(C[S+]([O-])c2nc3ccccc3n2C(=O)Oc2ccccc2)c1C (stereo not given),1.5e-06,
,2,CCSc1ccnc(C[S+]([O-])c2nc3ccccc3n2C(C)OC(C)=O)c1C (stereo in doubt; 19b),,
20,,CCSc1ccnc(C[S+]([O-])c2nc3ccccc3n2C(=O)OCc2ccc([N+](=O)[O-])cc2)c1C (stereo not given),1.5e-06,inhibition [11]: 44%
20,,CCSc1ccnc(C[S+]([O-])c2nc3ccccc3n2C(=O)OCc2ccccc2)c1C (stereo not given),1.5e-06,inhibition [11]: 40%
20,,COc1c(C)cnc(C[S+]([O-])c2nc3ccccc3[nH]2)c1C (stereo not given),2e-07,

IC50 [1] [µM],ED50 [6] [mg/kg],Compound,ID50 (Oryctolagus cuniculus [3]) [M],also measured
10,,CCSc1ccnc(C[S+]([O-])c2nc3ccccc3n2C(=O)OC(C)(C)C(Cl)(Cl)Cl)c1C (stereo not given),5e-05,ED50 [12]: inactive
,,CC(OC(=O)c1ccccc1)n1c([S+]([O-])Cc2ccccn2)nc2ccccc21 (stereo in doubt; 29b),,inhibition [8]: 35%; ID50 (Oryctolagus cuniculus [7]): inactive
1000,,CCOCCn1c([S+]([O-])Cc2nccc(SCC)c2C)nc2ccccc21 (stereo not given),2e-06,ED50 [2]: inactive
,,CCSc1ccnc(C[S+]([O-])c2nc3ccccc3n2COC(=O)c2ccccc2)c1C (stereo not given),1.5e-06,inhibition [8]: 30%; IC50 [13]: Not Active
,10,CCSc1ccnc(C[S+]([O-])c2nc3ccccc3n2C(=O)OC(C)C)c1C (stereo not given),1.5e-05,
,,CC(=O)OC(C)n1c([S+]([O-])Cc2ccccn2)nc2ccccc21 (stereo in doubt; 18b),,ID50 (Oryctolagus cuniculus [7]): inactive
,,c1ccc(CSc2nc3ccccc3n2CCN2CCOCC2)nc1,,ED50 [2]: inactive; ID50 (Oryctolagus cuniculus [14]): inactive
400,,CC(OC(=O)c1ccccc1)n1c([S+]([O-])Cc2ccccn2)nc2ccccc21 (stereo in doubt; 29a) [listing 2 of 2 here],4e-05,
30,10,C=COC(=O)n1c([S+]([O-])Cc2nccc(SCC)c2C)nc2ccccc21 (stereo not given),1.5e-06,
500,1,COc1c(C)cnc(C[S+]([O-])c2nc3ccccc3n2COC(C)=O)c1C (stereo not given),2e-07,
20,,CCOC(=O)n1c([S+]([O-])Cc2nccc(SCC)c2C)nc2ccccc21 (stereo not given),2e-06,inhibition [11]: 61%
,,CC(OC(=O)C(C)(C)C)n1c([S+]([O-])Cc2ccccn2)nc2ccccc21 (stereo in doubt; 30a),,inhibition [8]: 32%; ID50 (Oryctolagus cuniculus [7]): inactive
,9,CCCCCCCC(=O)OCn1c([S+]([O-])Cc2ccccn2)nc2ccccc21 (stereo not given),2e-05,
,,c1ccc(CSc2nc3ccccc3n2CN2CCOCC2)nc1,,ED50 [2]: inactive; ID50 (Oryctolagus cuniculus [14]): inactive
,7,COC(=O)CCC(=O)OCn1c([S+]([O-])Cc2ccccn2)nc2ccccc21 (stereo not given),2e-05,
,,CC(=O)OCn1c(SCc2nccc3c2CCC[S+]3[O-])nc2ccccc21 (stereo not given),,ED50 [15]: inactive
,,CCSc1ccnc(CSc2nc3ccccc3n2CC2CO2)c1C (stereo not given),8e-05,ED50 [2]: inactive
10,,CCSc1ccnc(C[S+]([O-])c2nc3ccccc3n2C(=O)OCCCl)c1C (stereo not given),2e-06,inhibition [11]: 40%
,,CCSc1ccnc(C[S+]([O-])c2nc3ccccc3n2CSC)c1C (stereo not given),9e-05,IC50 [16]: Not Active; ED50 [2]: inactive
,,CCCCCCCCOC(=O)n1c([S+]([O-])Cc2nccc(SCC)c2C)nc2ccccc21 (stereo not given),1e-05,
,,[O-][S+](Cc1ccccn1)c1nc2ccccc2n1CCN1CCOCC1 (stereo not given),,ID50 (Oryctolagus cuniculus [14]): inactive
> 1000,,CCSc1ccnc(C[S+]([O-])c2nc3ccccc3n2CSc2ccccc2)c1C (stereo not given),8e-06,ED50 [2]: inactive
,,CC(OC(=O)C(C)(C)C)n1c([S+]([O-])Cc2ccccn2)nc2ccccc21 (stereo in doubt; 30b) [listing 2 of 2 here],2e-05,
,6,CC(C)COC(=O)OCn1c([S+]([O-])Cc2ccccn2)nc2ccccc21 (stereo not given),2e-05,
,,[O-][N+]1(Cn2c(SCc3ccccn3)nc3ccccc32)CCOCC1,,ED50 [2]: inactive; ID50 (Oryctolagus cuniculus [14]): inactive

Compound,IC50 [1] [µM],ED50 [6] [mg/kg],ID50 (Oryctolagus cuniculus [3]) [M],also measured
CCSc1ccnc(C[S+]([O-])c2nc3ccccc3[nH]2)c1C (stereo not given) [DISUPRAZOLE],20,1,1e-07,ED50 (Rattus norvegicus): < 1 mg/kg
